Data set [1] in a line: AUC in rat at 10 mg/kg, po. In kind it is ADME, organism-based. The conditions noted are these: in vivo. The essentials:
(§1)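 Rat oral PK at 10 mg/kg. Compound is given as a solution in CMCT (0.5% CMC/0.25% tween-80) or formulated in 5% TPGS, 10% captisol, 50 mM citrate buffer. Cmax and AUC are recorded.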

Data set [2] addresses T1, Dual specificity protein kinase TTK (Homo sapiens, UniProt P33981).
T1 sequence (P33981 whole entry): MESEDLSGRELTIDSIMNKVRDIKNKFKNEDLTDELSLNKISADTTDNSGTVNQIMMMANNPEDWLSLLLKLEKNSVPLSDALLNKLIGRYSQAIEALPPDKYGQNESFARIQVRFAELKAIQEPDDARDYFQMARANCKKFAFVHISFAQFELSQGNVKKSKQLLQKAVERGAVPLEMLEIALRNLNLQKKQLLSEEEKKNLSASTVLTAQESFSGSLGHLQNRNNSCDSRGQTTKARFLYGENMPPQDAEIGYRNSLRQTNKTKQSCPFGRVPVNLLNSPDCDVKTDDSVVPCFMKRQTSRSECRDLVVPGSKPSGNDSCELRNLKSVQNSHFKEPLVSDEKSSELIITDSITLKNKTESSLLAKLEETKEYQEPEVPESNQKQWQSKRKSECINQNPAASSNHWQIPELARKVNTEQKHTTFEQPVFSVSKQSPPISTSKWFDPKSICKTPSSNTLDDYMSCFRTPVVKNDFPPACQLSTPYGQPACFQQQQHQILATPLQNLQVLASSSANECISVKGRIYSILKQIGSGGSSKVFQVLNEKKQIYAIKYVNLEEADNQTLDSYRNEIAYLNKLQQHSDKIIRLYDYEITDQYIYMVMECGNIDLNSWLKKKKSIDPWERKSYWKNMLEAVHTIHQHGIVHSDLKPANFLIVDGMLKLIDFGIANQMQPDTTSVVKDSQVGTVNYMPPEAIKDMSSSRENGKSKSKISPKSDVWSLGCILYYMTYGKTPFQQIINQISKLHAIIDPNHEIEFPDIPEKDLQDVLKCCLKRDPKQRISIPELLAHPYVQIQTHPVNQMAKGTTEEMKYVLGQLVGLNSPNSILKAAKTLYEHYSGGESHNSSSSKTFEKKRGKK
Nature of the data set: Inhibition of Kinase Tracer 236 binding to recombinant human full-length GST-tagged TTk expressed in baculovirus expression system measured after 1 hr by LanthaScreen Eu--kinase binding assay. Background: Time-resolved FRET reads energy transfer from a long-lived donor to a nearby acceptor.

The subject of data set [3] is CAL-51. Description: Antiproliferative activity against human CAL51 cells assessed as reduction in cell viability after 3 days by CellTiter-Glo reagent-based luminescent assay. In kind it is functional. Particulars: CAL-51, 72 h. On the technique in general: Cellular ATP, detected with luciferase, serves as a proxy for viable cell number.
The subject of data set [4] is CAL-51. Nature of the data set: Antitumor activity against human CAL51 cells xenografted in CB17 SCID mouse assessed as tumor growth inhibition at 5 mg/kg, iv q4d and measured twice per week up to 31 days by caliper method relative to control. In kind it is functional. Particulars: CAL-51, iv, 744 h, read-out: TGI. (Xenograft models place foreign cells or tissue in a host animal.)

Data set [5] is described as follows: Toxicity in CB17 SCID mouse xenografted with human CAL51 cells assessed as body weight loss at 5 mg/kg, iv q4d and measured up to 31 days relative to control. Particulars: in vivo, 744 h. In kind it is organism-based.
Data set [6] in a line: Metabolic stability in human liver S9 fraction assessed as parent compound remaining after 60 mins. The conditions noted are these: read-out: Stability. In kind it is ADME, subcellular.
The target in data set [7] is T1, Dual specificity protein kinase TTK. Description: Inhibition of TTK autophosphorylation in human CAL51 cells by radioimmuno-precipitation assay. In kind it is cell-based.
Data set [8] in a line: Cmax in CB17 SCID mouse at 30 mg/kg, po. In kind it is ADME, organism-based. Details: dose 30 mg/kg, route oral. Particulars: in vivo. An outline of the steps:
(§2)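 Oral PK in SCID mice at 30 mg/kg. Compound is formulated either in CMCT (0.5% CMC/0.25% tween-80) or in 5% TPGS, 10% captisol, 50 mM citrate buffer, depending on compound. Cmax and AUC are measured.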

A short description of data set [9]: Cmax in rat at 10 mg/kg, po. Further details: dose 10 mg/kg, route oral. In kind it is ADME, organism-based. The conditions noted are these: in vivo. An outline of the steps: as §1
Data set [10] can be described thus: AUC in CB17 SCID mouse at 30 mg/kg, po. The conditions noted are these: in vivo. In kind it is ADME, organism-based. An outline of the steps:
as §2

Data set [11] in a line: Oral bioavailability in rat at 5 mg/kg. Particulars: in vivo.

Usually AUC stands for concentration integrated over time. A higher AUC goes with high exposure. Usually IC50 stands for the concentration that gives 50% inhibition. As a reminder, the Cmax is the highest concentration seen after dosing. By bioavailability is commonly meant dose-corrected exposure relative to a reference, in per cent.

In the case of `COc1cc(C(=O)N(C)C)ccc1Nc1nc(O[C@H]2CC[C@@](C)(O)CC2)c2cc[nH]c2n1`, in data set [1], the AUC came to 21.8 µM·h. For the same compound, the IC50 turned out to be 0.7 nM in [2] and 44 nM in data set [3].

`CN(C)C(=O)c1ccc(Nc2nc(O[C@H]3CC[C@@](C)(O)CC3)c3cc[nH]c3n2)c(OCC(F)(F)F)c1` returned an AUC in data set [1] of 16.1 µM·h. For the same compound, the IC50 in [3] is 15 nM.

With `COc1cc(C(=O)N(C)C)ccc1Nc1nc(O[C@H]2CC[C@](C)(O)CC2)c2cc[nH]c2n1`, the results for the IC50 in data set [2] and in data set [3] were 0.6 nM and 69 nM, respectively.

For `C[C@@H](Oc1cc(C(=O)N(C)C)ccc1Nc1nc(O[C@H]2CC[C@@](C)(O)CC2)c2cc[nH]c2n1)C(F)(F)F`, the AUC in [1] stood at 30 µM·h. In data set [3], the IC50 stood at 24 nM.

For `CC(=O)O[C@@]12CO[C@@H]1C[C@H](O)[C@@]1(C)C(=O)[C@H](O)C3=C(C)[C@@H](OC(=O)[C@H](O)[C@@H](NC(=O)OC(C)(C)C)c4ccccc4)C[C@@](O)([C@@H](OC(=O)c4ccccc4)[C@H]21)C3(C)C` [DOCETAXEL ANHYDROUS], the inhibition in vivo at 5 mg/kg in [4] was determined as 61%. Moreover, the Activity in [5] came to 20%.

As to `COc1cc(C(=O)N2CCOCC2)ccc1Nc1nc(O[C@H]2CCOC(C)(C)C2)c2cc[nH]c2n1`, the IC50 in data set [3] is 406 nM.

Take `COc1cc(N2CCC(C)(O)CC2)ccc1Nc1nc(O[C@H]2CCOC(C)(C)C2)c2cc[nH]c2n1`: in [1], the AUC worked out at 11 µM·h. The IC50 in [3] came to 71 nM.

Regarding `COc1cc(C(=O)N(C)C)ccc1Nc1nc(OC(C)C)c2cc[nH]c2n1`, the IC50 in data set [2] worked out at 3.2 nM; in [3], 1260 nM.

With `CCOc1cc(C(=O)N(C)C)ccc1Nc1nc(O[C@H]2CC[C@@](C)(O)CC2)c2cc[nH]c2n1`, the IC50 in data set [3] stood at 26 nM.

With `COc1cc(C(=O)N(C)C)ccc1Nc1nc(OC2CCCCC2)c2cc[nH]c2n1`, the IC50 was found to be 1.3 nM in data set [2] and 190 nM in [3].

In the case of `COc1cc(C(=O)N(C)C)ccc1Nc1nc(OC2CCOCC2)c2cc[nH]c2n1`, the results for the IC50 in [2] and in [3] were 1 nM and 198 nM, respectively.

As for `COc1cc(C(=O)N(C)C)ccc1Nc1nc(OC2COC2)c2cc[nH]c2n1`, the half-inhibitory concentration (IC50) came out at 7.2 nM in data set [2] and 1960 nM in [3].

`COc1cc(C(=O)N(C)C)ccc1Nc1nc(O[C@H]2CCOC(C)(C)C2)c2cc[nH]c2n1` came in with an AUC in [1] of 30 µM·h. Also, the IC50 in [2] came out at 1 nM; in [3] it was 131 nM.

Consider `COc1cc(N2CCOCC2)ccc1Nc1nc(O[C@H]2CCOC(C)(C)C2)c2cc[nH]c2n1`, for which the AUC in data set [1] worked out at 14.7 µM·h. Besides, the IC50 in [3] was 53 nM.

As to `COc1cc(N2CCN(C3COC3)CC2)ccc1Nc1nc(O[C@H]2CCOC(C)(C)C2)c2cc[nH]c2n1`, in data set [6], the remaining at 1 h came out at 85%. Further, the AUC in data set [1] is 24 µM·h; in data set [10], 35.3 µM·h. In addition, the figures for the IC50 in data set [7], in [2] and in data set [3] were 44 nM, 2.5 nM and 84 nM, respectively. Further, the Cmax was found to be 11.8 µM in data set [8] and 4.43 µM in data set [9].

Turning to `CNC(=O)c1ccc(Nc2nc(OC3CCCC3)c3c(-c4ccc5nc(C)oc5c4)c[nH]c3n2)c(OC)c1`, the bioavailability in [11] was found to be 0.9%.

Turning to `COc1cc(N2CCN(C(=O)CO)CC2)ccc1Nc1nc(O[C@H]2CCOC(C)(C)C2)c2cc[nH]c2n1`, the remaining at 1 h in data set [6] turned out to be 79%. Further, the results for the AUC in data set [1] and in [10] were 9.5 to 9.52 µM·h and 17.6 µM·h, respectively. In addition, the IC50 in data set [7] came to 16 nM; in [2], 1.3 nM; in [3], 37 nM. Moreover, the Cmax is 9.86 µM in [8] and 2.53 µM in data set [9].

On to `COc1cc(C(=O)N(C)C)ccc1Nc1nc(OC2CCCC2)c2cc[nH]c2n1`, for which the figures for the IC50 in data set [2] and in [3] were 1.3 nM and 497 nM, respectively.

Values taken from ChEMBL document CHEMBL4346709, “Design and Optimization Leading to an Orally Active TTK Protein Kinase Inhibitor with Robust Single Agent Efficacy” (J Med Chem, 2019).
